According to ChEMBL document CHEMBL5226322, “Harnessing the Role of HDAC6 in Idiopathic Pulmonary Fibrosis: Design, Synthesis, Structural Analysis, and Biological Evaluation of Potent Inhibitors” (J Med Chem, 2021):
In brackets after ≈: the same amount, converted by molar mass. Activity calls are given as the source filed them. The calls are words filed in the database; no cut-off is given here.

What was measured:
[1] = Solubility of the compound at pH 7.4 PBS buffer incubated for 24 hrs by HPLC-UV analysis; type: physicochemical; conditions: pH 7.4, 24 h
Summary of the method: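 Compound from 10 mM DMSO stock diluted to 250 μM (2.5% DMSO), either in 50 mM acetic acid (pH 3.0) or in 50 mM aqueous PBS (pH 7.4). Shaken 24 h at 25 °C, PTFE-filtered and diluted 1:2. Quantified by RP-18 HPLC-UV at 254 nm against a 250 μM standard in MeCN/water. Run in triplicate and averaged.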

Heart [2] = experiment: Cardiotoxicity in Langendorff-perfused Sprague-Dawley rat heart assessed as effect on RR time at 1 uM by ECG analysis (reference value: 257.2 +/-8.1 milliseconds); type: toxicity, tissue-based
Heart [3] = experiment: Cardiotoxicity in Langendorff-perfused Sprague-Dawley rat heart assessed as effect on HR at 1 uM by ECG analysis (reference value: 235.7 +/-8.3 bpm); type: toxicity, tissue-based
Homo sapiens = species: Homo sapiens; experiment: Antifibrotic activity in TGF-beta1-induced human Lung parenchyma assessed as inhibition of fibronectin mRNA expression at 4.1 uM incubated upto 7 days by qRT-PCR analysis; type: functional; conditions: time <= 7.0 day
Summary of the method: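 Human lung parenchyma pieces (2 mm³) cultured in DMEM with TGF-β1 (10 ng/mL) plus compound at 0.41 or 4.1 μM or vehicle (0.1% DMSO). Tissue collected on day 7, homogenized, total RNA purified, then qRT-PCR for HDAC6, collagen I, collagen III, αSMA and fibronectin. Relative expression by the 2^-Ct method; n=3, paired t test.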

Heart [4] = experiment: Cardiotoxicity in Langendorff-perfused Sprague-Dawley rat heart assessed as effect on QTc interval time at 0.01 uM by ECG analysis (reference value: 150.5 +/-5.5 milliseconds); type: toxicity, tissue-based
Heart [5] = experiment: Cardiotoxicity in Langendorff-perfused Sprague-Dawley rat heart assessed as effect on PQ interval time at 10 uM by ECG analysis (reference value: 43.6 +/-2.5 milliseconds); type: toxicity, tissue-based
[6] = Toxicity in zebra fish embryo assessed as visual capacity changes at 1 to 100 uM […] by optokinetic reflex assay; design: species or system Danio rerio; conditions: zebrafish, dose 1-100 µM
Summary of the method: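 Wildtype Tübingen larvae at 28.5 °C were exposed from 3 days old for 2 days to 1–100 µM (1, 10, 25, 50, 100) in embryo medium, against 0.1% DMSO vehicle. 8 larvae per group. Visual function was then tested by optokinetic reflex at 2 days post-treatment, on 5-day-old larvae.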

[7] = Cytotoxicity in mouse NIH3T3 cells assessed as reduction in cell viability by measuring toxic concentration incubated for 24 hrs by neutral red uptake method based UV/visible spectrophotometer analysis; type: toxicity; conditions: read-out: TC50
Summary of the method: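 NIH3T3 mouse fibroblasts grown in DMEM with 10% FCS, L-glutamine/penicillin/streptomycin and non-essential amino acids, 37 °C, 5% CO2. DMSO stocks diluted in complete medium, applied to monolayers for 24 h at several concentrations. Viability by Neutral Red uptake: 3 h dye loading, desorb in acetic acid/ethanol, absorbance at 540 nm. Student's t-test, p < 0.05.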

Heart [8] = experiment: Cardiotoxicity in Langendorff-perfused Sprague-Dawley rat heart assessed as effect on QTc interval time at 10 uM by ECG analysis (reference value: 150.5 +/-5.5 milliseconds); type: toxicity, tissue-based
[9] = Toxicity in zebra fish embryo at 50 uM […]; design: species or system Danio rerio; conditions: zebrafish
Summary of the method: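 Wildtype Tübingen zebrafish larvae reared at 28.5 °C (14 h light/10 h dark) in embryo medium with methylene blue. From 3 days old, exposed for 2 days to 1, 10, 25, 50 or 100 µM in embryo medium, or 0.1% DMSO vehicle. 4 larvae per well in 400 µL, 8 larvae per group. Larvae scored for swim bladder inflation and cardiac edema.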

NIH3T3 = experiment: Cytotoxicity in mouse NIH3T3 cells assessed as reduction in cell viability at 5 uM incubated for 24 hrs by neutral red uptake method based UV/visible spectrophotometer analysis; type: toxicity; conditions: nih3t3, 24 h
Summary of the method: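 NIH3T3 fibroblasts grown in DMEM with 10% FCS, L-glutamine/pen-strep and non-essential amino acids at 37 °C, 5% CO2. Monolayers exposed 24 h to compound diluted from a DMSO stock into medium. Neutral Red medium then added for 3 h at 37 °C. Dye extracted with acetic acid/ethanol desorb solution and absorbance read at 540 nm. Student's t-test, p<0.05.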

Heart [10] = experiment: Cardiotoxicity in Langendorff-perfused Sprague-Dawley rat heart assessed as effect on QT interval time at 10 uM by ECG analysis (reference value: 76.2 +/-2.9 milliseconds); type: toxicity, tissue-based

CN1CCC2(CC1)c1ccccc1N(Cc1ccc(C(=O)NO)cc1)C2c1ccccc1F (racemic)
solubility [1]: 285 µM (≈ 127 µg/mL)

CC1(C)c2ccccc2N(Cc2ccc(C(=O)NO)cc2)C1c1cccnc1 (racemic)
Time (Heart [2]): 257.7 ms | Activity (Heart [3]): 235.4 bpm | Activity (Homo sapiens): Active | Time (Heart [4]): 154.6 ms | Time (Heart [5]): 50.4 ms | Activity [6]: Non-Toxic | CC50 at 24 h [7]: 75 µM | Time (Heart [8]): 145.3 ms | Activity [9]: Non-Toxic | Activity (NIH3T3): 98% | Time (Heart [10]): 78.3 ms
